# Source: PubChem BioAssay
# E-sel inducer – induces E-selectin expression in human endothelial cells; P16581; AID 686992; HUVEC E-selectin immunofluorescence imaging; normalized: neutral wells 0, TNF-alpha wells 100; actives 0.37% (n = 260,000); activation, % at 7.58 µM;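 active means mean E-selectin-positive cell signal at least 10% of the positive control, reached in at least 60% of replicates, without over 20% cell loss; inconclusive means no rule given, readout overlaps actives, possibly toxicity-flagged; inactive means the rest, including those meeting only one limit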
# Target sequence (P16581 whole entry, looked up): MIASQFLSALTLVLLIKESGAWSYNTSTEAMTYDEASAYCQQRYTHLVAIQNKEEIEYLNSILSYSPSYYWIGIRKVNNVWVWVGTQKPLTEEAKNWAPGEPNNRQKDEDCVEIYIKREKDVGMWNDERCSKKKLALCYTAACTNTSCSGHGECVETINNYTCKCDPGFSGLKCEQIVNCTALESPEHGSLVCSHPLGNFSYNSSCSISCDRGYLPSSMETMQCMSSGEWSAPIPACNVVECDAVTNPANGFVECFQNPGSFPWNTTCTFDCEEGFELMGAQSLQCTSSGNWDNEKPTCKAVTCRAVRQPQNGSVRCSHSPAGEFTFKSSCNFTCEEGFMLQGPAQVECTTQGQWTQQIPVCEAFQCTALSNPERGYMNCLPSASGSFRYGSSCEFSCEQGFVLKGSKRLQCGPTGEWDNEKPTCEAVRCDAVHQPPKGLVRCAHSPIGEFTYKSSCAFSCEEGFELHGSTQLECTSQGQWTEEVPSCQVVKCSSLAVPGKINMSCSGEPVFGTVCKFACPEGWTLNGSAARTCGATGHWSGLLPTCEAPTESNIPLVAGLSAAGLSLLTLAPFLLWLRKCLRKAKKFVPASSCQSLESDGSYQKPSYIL
#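 System: HUVEC / Compound: single concentration / Signal: immunofluorescence imaging / Read-out: percent E-selectin-positive cells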
# Statin myotox sup – suppression of simvastatin myotoxicity; C2C12 myotubes + simvastatin, ATP luminescence, 48 h; scaled: DMSO 0, geranylgeraniol control 100; AID 602340; rescue of ATP level, % at 7.49 µM; actives 0.78% (n = 330,000);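 active means mean ATP rescue above about 67%, or every replicate alone reaching that limit, limit read from the data, passing the limit was not always enough; inconclusive means no clear call, values can overlap the other calls; inactive means mean under the limit and some replicate under it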;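 further: myotubes were challenged with 10 µM simvastatin during compound exposure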
# DENV2 CPE – inhibitors of DENV2 cytopathic effect; actives 1.7% (n = 350,000); DENV2-infected cells, cytopathic effect rescue, plate reader; AID 651640; CPE inhibition, % at 9.99 µM; in the data active means CPE inhibition above about 20%, passing the limit was not always enough; inconclusive means no clear call, values can overlap the other calls; tested in BHK-21 cells;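 further: 0% = median of neutral control wells and 100% = median of positive control wells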
# Starred values were filed as active, the others as inactive; ? = inconclusive; / = not tested or not shown; ! = not active in a repeat. Shown are actives, neighbours in structure and some others; about 2.2% of the full set was active somewhere.
SMILES,E-sel inducer,Statin myotox sup,DENV2 CPE
CSc1nc(Cl)c(Br)c(Nc2c[nH]c(=O)[nH]c2=O)n1,-0.1,2.1,51.7*
Cc1noc(C)c1S(=O)(=O)N(C)C[C@@H]1Oc2ccc(NC(=O)Nc3cccc4ccccc34)cc2CC(=O)N([C@@H](C)CO)C[C@H]1C,0.0,11.8,6.1
COc1ccc(Cl)cc1C(=O)Nc1ccc(CN2CCCCC2)cc1,/,/,9.8
COc1cccc(C(=O)Nc2ccc3c(c2)OC[C@H](C)N(C(C)=O)C[C@H](C)[C@H](OC)CN(C)C3=O)c1,-0.3,5.0,-5.7
O=C(N[C@@H]1CC[C@H](CCNC(=O)C2CCCC2)O[C@@H]1CO)c1ccccn1,-0.2,1.1,-9.4
CO[C@@H]1CN(C)C(=O)c2ccc(NC(=O)NC(C)C)cc2OC[C@@H](C)N(CCC(F)(F)F)C[C@H]1C,-0.1,1.8,-6.9
CO[C@@H]1CN(C)C(=O)c2cc(NC(C)=O)ccc2OC[C@H](C)N(Cc2ccc(F)cc2)C[C@@H]1C,-0.3,-0.3,1.1
CCCNC(=O)C(Cc1ccc(I)cc1)NC(=O)c1ccc(C#N)cc1 (configuration not stated),0.2,18.8,32.8*
CC(NC(=O)CN1CCOCC1)c1ccccc1 (configuration not stated),/,27.0,2.9
Cc1noc(C)c1NC(=O)N(C)C[C@H]1Oc2ccc(NS(C)(=O)=O)cc2C(=O)N([C@@H](C)CO)C[C@@H]1C,/,3.0,-3.6
CC(=O)CSc1ccc(-c2nc3cc(C)c(C)cc3[nH]2)cn1,0.1,/,26.6*
C[C@H]1CCCCO[C@@H](CN(C)C(=O)NC2CCCCC2)[C@@H](C)CN([C@@H](C)CO)C(=O)c2cc(NS(=O)(=O)c3ccccc3)ccc2O1,-0.1,/,30.3*
O=C(Nc1ccc(S(=O)(=O)N2CCC(C(=O)NC3CCCCC3)CC2)cc1)c1ccco1,/,179.3*,/
COc1ccc2c3c([nH]c2c1)[C@@H](CO)N(C(=O)C1CCCC1)CC31CCN(C(=O)c2ccncc2)CC1,-0.1,/,-1.2
CC(C)C#Cc1ccc2c(c1)O[C@H](CN(C)S(=O)(=O)c1cn(C)cn1)[C@H](C)CN([C@H](C)CO)S2(=O)=O,-0.2,7.4,-7.2
CC(=O)c1cccc(NC(=S)N2CCN(S(=O)(=O)c3ccccc3)CC2)c1,-0.2,0.4,68.9*
COc1cccc(-c2ccc3c(c2)[C@@H]2[C@@H](CCN2C(=O)c2ccc(F)cc2)[C@@H](CO)N3)c1,0.3,-5.3,-20.4
Nc1ccc2oc(-c3ccccc3Cl)cc(=O)c2c1O,-0.2,29.0,104.9*
CN1CCN(C(=O)/C=C/c2ccc(Cl)cc2)CC1,-4.7,110.1*,-2.1
O=C(CNS(=O)(=O)c1cccc2nsnc12)NCCc1ccccc1,/,3.8,2.5
COn1c(-c2ccccc2)nc2c1CCc1c-2no[n+]1[O-],/,88.9*,/
C[C@@H]1CN([C@@H](C)CO)C(=O)c2cc(C#C[C@@H](C)O)cnc2O[C@H]1CN(C)C(=O)Nc1ccc(F)cc1,0.0,19.0,5.7
CCC(=O)N1[C@@H](CO)[C@@H](c2ccccc2)C12CN(C(=O)Nc1ccccc1F)C2,0.0,/,-5.3
O=C(C[C@H]1CC[C@H](NS(=O)(=O)c2ccc(F)cc2)[C@H](CO)O1)NCc1ccncn1,-1.9,2.5,23.4*
O=C(N[C@H]1CC[C@H](CCn2cc(C3(O)CCCC3)nn2)O[C@@H]1CO)C1CCCCC1,-0.1,13.7,-6.7
SMILES,E-sel inducer,Statin myotox sup,DENV2 CPE
COC(=O)[C@H]1[C@H](CO)[C@H]2Cn3c(ccc(C4=CCCC4)c3=O)[C@H]2N1CC1CCOCC1,1.1,-5.8,70.8*
CCOC(=O)Cn1c(=O)c2c(nc3n2CCCN3Cc2ccccc2)n(C)c1=O,/,-3.7,1.8
C[C@@H]1CN([C@H](C)CO)C(=O)Cc2cc(NS(C)(=O)=O)ccc2O[C@H]1CN(C)S(=O)(=O)c1cn(C)cn1,389.1*,-42.1,2.2
CC(O)[C@H]1CNC(=S)N1CCc1cccc(F)c1 (some centres not stated),0.1,5.7,-5.5
C[C@@H]1CN([C@@H](C)CO)C(=O)c2cccc(NC(=O)c3cnccn3)c2O[C@H]1CN(C)S(=O)(=O)c1ccc(F)cc1,0.1,-11.2,-3.5
Cc1ccc(S(=O)(=O)Nc2ccc3c(c2)CC(=O)N([C@H](C)CO)C[C@H](C)[C@@H](CN(C)S(=O)(=O)c2c(C)noc2C)O3)cc1,-0.5,-0.2,-4.2
O=C(c1cccc(F)c1)N1C[C@H]2[C@@H](c3ccccc31)[C@@H](CO)N2C(=O)C1CC1,0.1,-6.3,-10.9
O=C1NCC(O)=C1C=Nc1ccccc1O,2.0,23.3,6.6
CO[C@@H]1CN(C)C(=O)c2ccc(NC(=O)NC(C)C)cc2OC[C@H](C)N(C(=O)CC2CC2)C[C@@H]1C,0.0,-5.0,-6.4
C[C@@H]1CN([C@@H](C)CO)C(=O)Cc2cc(NC(=O)Nc3ccc(C(F)(F)F)cc3)ccc2O[C@H]1CN(C)Cc1ccc2c(c1)OCO2,-0.2,-33.0,-17.2
COc1ccc(S(=O)(=O)N(C)C[C@@H]2Oc3c(NC(=O)Nc4c(C)noc4C)cccc3C(=O)N([C@H](C)CO)C[C@H]2C)cc1,-4.3,/,/
CCOc1ccc(NC(=O)Nc2cc(C(C)C)c(O)cc2C)cc1,-0.7,17.7,-0.2
COc1ccc(S(=O)(=O)Nc2ccc3c(c2)CC(=O)N([C@H](C)CO)C[C@H](C)[C@H](CN(C)Cc2ccc(-c4ccccc4)cc2)O3)cc1,0.2,19.3,11.0
O=C(C[C@H]1CC[C@@H]2[C@H](COC[C@@H](O)CN2C(=O)Cc2ccccc2)O1)NC1CCC1,0.0,11.5,-3.8
COc1ccc(S(=O)(=O)N(C)C[C@H]2Oc3ccc(NC(=O)Nc4c(C)noc4C)cc3CC(=O)N([C@H](C)CO)C[C@@H]2C)cc1,-10.6,1.7,1.3
COc1ccc(C(=O)N2c3ccccc3C=CC2C#N)cc1 (configuration not stated),91.1*,/,?
O=C(NCC1CCCCC1)[C@@H]1[C@@H](CO)[C@@H]2Cn3c(ccc(-c4cncnc4)c3=O)[C@H]1N2,0.6,6.7,-4.6
CCN(CC)C(=O)[C@H]1C[C@H](CC(=O)NCCc2ccccn2)C(=O)N2CCc3c([nH]c4cc(-c5ccco5)ccc34)[C@]12C,2.0,16.0,0.5
CCOC(=O)c1cccc(NC(=O)Nc2ccc3c(c2)C(=O)OC3)c1,61.1*,/,-2.1
CNC[C@@H]1Oc2ccc(NC(=O)Nc3cccc4ccccc34)cc2C(=O)N([C@H](C)CO)C[C@H]1C,/,15.6,-4.8
